This is a sample that favours compounds with a hit; in the whole collection about 1.4% have one here.
Calpain2 inh – blocks pig calpain II enzyme activity; AID 1236; purified calpain II, fluorogenic peptide substrate, 30 min; 0.37% of 220,000 active; inhibition, % at 16 µM;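 active means inhibition above about 50%, limit read from the data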
hK5 inh – inhibitors of human kallikrein 5. Q9Y337. recombinant hK5, fluorogenic AMC substrate cleavage. inhibition, % at 5 µM. 0.59% of 210,000 active. AID 873;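 active means inhibition of 40% or more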
Target sequence (Q9Y337 67-293 limits assumed): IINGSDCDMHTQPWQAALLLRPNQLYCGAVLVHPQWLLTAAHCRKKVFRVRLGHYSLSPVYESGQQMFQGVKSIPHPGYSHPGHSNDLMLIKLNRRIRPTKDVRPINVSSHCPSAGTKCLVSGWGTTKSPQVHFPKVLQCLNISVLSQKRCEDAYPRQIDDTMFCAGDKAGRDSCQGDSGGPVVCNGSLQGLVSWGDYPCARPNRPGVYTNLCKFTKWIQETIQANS
FXIIa inh – factor XIIa (human) inhibition. AID 800. 0.3% of 220,000 active. inhibition, % at 5 µM. purified FXIIa, Boc-QGR-AMC fluorogenic substrate, 2 h. P00748; in the data active means inhibition above about 40%
FXIa inh 1536 – inhibitors of human coagulation factor XIa; P03951; purified FXIa, Boc-Glu-Ala-Arg-AMC fluorogenic substrate; inhibition, % at 5 µM; 0.14% of 220,000 active; AID 798;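 active means inhibition of at least 40%; inactive means inhibition below 40%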;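 further: fluorescence of freed AMC excited at 355 nm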
Furin inhibitor – blocks human furin protease activity. P09958. 0.061% of 220,000 active. AID 463115. purified furin, fluorogenic substrate cleavage. inhibition, % at 20 µM or 30 µM; in the data active means inhibition above about 25%
Thrombin inh – blocks human thrombin protease activity. 0.26% of 220,000 active. AID 1046. alpha-thrombin, Boc-VPR-AMC fluorogenic substrate cleavage. P00734. inhibition, % at 5 µM;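 active means inhibition at or above 40%; inactive means inhibition below 40%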
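System: human alpha-thrombin protein; Compound dosing: one concentration per compound, 5 µM, with 0.2% DMSO; Timing: reaction at room temperature; Technique: AMC fluorescence, 355/460 nm; Controls: enzyme without compound as high, wells lacking enzyme as low.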
Hits are given with their value; 0 = inactive; - = no result shown.

SMILES	Calpain2 inh	hK5 inh	FXIIa inh	FXIa inh 1536	Furin inhibitor	Thrombin inh
CC(C)CC(=O)Nc1nnc(SCC(=O)Nc2ccc(F)cc2)s1	54.0	0	0	0	0	0
Cc1ccc(S(=O)(=O)N/N=C\c2cn(-c3ccccc3)nc2-c2ccccc2)cc1	0	0	0	0	0	0
CCC(CC)C(=O)Nc1cccc(C(=O)Nc2ccc3c(c2)OCO3)c1	0	0	0	0	0	0
Cc1ccc(C(=O)N/N=C\c2c(C)nn(-c3ccccc3)c2Cl)cn1	0	41	0	0	0	0
CC1=C(C(N)=O)C(c2cccnc2)n2nc(-c3cccc(Cl)c3)nc2N1 (stereo unspecified)	0	0	0	0	0	0
CC(C)C[C@H](NC(=O)c1nc[nH]c1C(=O)NCCCCCNC(=O)OC(C)(C)C)C(=O)OC(C)(C)C	51	0	0	0	0	0
COC(=O)N1CCN(c2ccc(OC)cc2)CC1	0	0	0	0	0	0
CCOC(=O)C1(Cc2cccc(F)c2)CCN(C(=O)Cn2cnnn2)CC1	0	0	45	0	0	0
Cc1c(NC(=O)CC(=O)Nc2c(C)n(C)n(-c3ccccc3)c2=O)c(=O)n(-c2ccccc2)n1C	0	0	0	0	0	0
COc1cc(/C=C2/SC(=S)NC2=O)ccc1OS(=O)(=O)c1ccc(C)cc1	62.9	0	0	0	0	0
CCOC(=O)C1(Cc2cccc(F)c2)CCN(CCCn2cccn2)CC1	0	0	0	0	0	0
O=C(NCCc1ccccn1)c1ccc(OC(F)F)cc1	88.9	0	0	0	0	0
O=c1cc(CSc2nnc(NC3CCCCC3)s2)nc2sccn12	0	0	0	0	0	0
COc1cc(/C=C2\SC(=O)NC2=O)ccc1Oc1ccc([N+](=O)[O-])cn1	0	0	0	0	0	0
COc1ccc(OC(=O)C2CC(=O)N(c3ccc(C)cc3)C2)cc1 (stereo unspecified)	0	0	0	0	0	0
O=C(CN1CCCCC1)Nc1ccc(C(F)(F)F)cc1Cl	0	0	0	0	0	0
CC(=O)Nc1ccc(S(=O)(=O)NCC2CCC(C(=O)NCCC3=CCCCC3)CC2)cc1 (stereo unspecified)	52	0	0	0	0	0
COCC(=O)n1nc(-c2ccc(C)cc2)nc1NCc1ccc(F)cc1	0	0	0	0	0	79
O=C1C2C3C=CC(C3)C2C(=O)N1c1ccc(Cc2ccncc2)cc1 (stereo unspecified)	0	0	0	0	0	0
Cc1cc(C)c(NC(=O)Cn2cc3c(n2)CCCC3)c(C)c1	68.8	0	0	0	0	0
Cc1cccc(N2CN(Cc3ccco3)CNC2=S)c1	0	0	0	0	0	0
Cc1cc(S(=O)(=O)N2CCOCC2)ccc1F	0	0	0	0	0	0
CC(=O)N1CCN(c2ccc(NC(=O)c3ccc(N4CCCC4)c([N+](=O)[O-])c3)cc2Cl)CC1	0	0	0	0	0	0
O=C(NCCC1=CCCCC1)c1ccc2c(c1)N(Cc1ccccc1)C(=O)CS2	60	0	0	0	0	0
CC1CCN(c2nc3ccccc3nc2C(C#N)C(=O)OC2CCCCC2)CC1 (stereo unspecified)	0	0	0	0	0	0
SMILES	Calpain2 inh	hK5 inh	FXIIa inh	FXIa inh 1536	Furin inhibitor	Thrombin inh
CC(C)CC(c1nnnn1C1CCCC1)N1CCC(C(N)=O)CC1 (stereo unspecified)	51	0	0	0	0	-
Clc1ccc(/C=N/N2CCCCC2)cc1	0	0	0	0	0	0
CCC(=O)Oc1ccc2c(C)c(Cl)c(=O)oc2c1	0	0	0	0	0	47
Cc1cc(C(=O)Nc2nc(C)c(C(=O)N(C)C)s2)ccc1[N+](=O)[O-]	0	0	53	0	0	43
O=C(c1ccc(COc2ccc(Cl)cc2)cc1)N1CCCCC1	58.0	0	-	0	0	0
Cc1cc(NC(=O)c2ccccc2Cl)n(C(C)(C)C)n1	0	0	0	0	0	0
Cc1ccc(NC(=O)C[n+]2cc(-c3ccccc3)n3c2CCC3)c(C)c1	0	0	0	0	0	0
COCC(=O)n1nc(-c2ccc(Cl)cc2)nc1NCc1ccc(F)cc1	0	0	0	0	0	51
COc1ccc(CNc2nc(-c3cccnc3)nn2C(=O)c2cccs2)cc1	0	0	0	0	0	0
Cc1cccc(NC2SC(=O)N(c3ccccc3)C2=O)c1 (stereo unspecified)	0	80.1	0	0	0	0
CC(C)NC(=O)CSc1nc(-c2ccccc2)cs1	0	0	0	45.6	0	40.1
CCOc1ccc(N(CC(=O)Nc2cccc(F)c2)S(=O)(=O)c2c(C)noc2C)cc1	0	42	45	0	0	0
Cc1ccc(-n2c(C)cc(C(=O)COC(=O)c3c(C)noc3C)c2C)cc1	0	0	0	0	0	0
O=C1C=C(c2ccccc2)OC2(CCCC2)O1	0	0	0	0	0	0
CCCC(=O)Nc1ccc(Sc2ccc([N+](=O)[O-])cc2)cc1	58	0	0	0	0	0
Cc1ccc(-n2c(SCC(=O)Nc3cccc(C)c3)nc3c(oc4ccccc43)c2=O)cc1	0	0	0	0	0	0
CC(=O)N1CCc2c(sc(NC(=O)C3CC3)c2-c2nc3ccccc3s2)C1	0	0	51	0	0	0
COc1cccc(/C=N/NC(=O)c2[nH]c(C)c(C(=O)N/N=C/c3cccc(OC)c3O)c2C)c1O	0	0	0	40	0	0
C[C@H](NC(=O)[C@@H]1CCC(=O)N1Cc1ccco1)c1ccccc1	0	-	0	0	0	0
CCC(c1nnnn1Cc1cccs1)N1CCN(C2CCCC2)CC1 (stereo unspecified)	0	47	0	0	0	0
Cc1occc1C(=O)Nc1cccnc1	0	77.7	0	0	0	0
O=c1cc(-c2ccc(O)c(-c3c(O)cc(O)c4c(=O)cc(-c5ccc(O)cc5)oc34)c2)oc2cc(O)cc(O)c12	0	0	0	0	0	0
O=C(NCCC1=CCCCC1)C1CCC(CNS(=O)(=O)c2ccccc2)CC1 (stereo unspecified)	0	0	0	0	0	0
CC(C)C[C@H](NC(=O)c1[nH]cnc1C(=O)N[C@@H](C)c1ccccc1)C(=O)OCc1ccccc1	56	0	0	0	0	0
COc1cc(C=O)ccc1OCC(=O)N1CCCC1	0	0	0	0	0	0
SMILES	Calpain2 inh	hK5 inh	FXIIa inh	FXIa inh 1536	Furin inhibitor	Thrombin inh
COc1ccc(/C=C(\C#N)c2n[nH]c(Cn3cncn3)n2)cc1	0	0	48	0	0	0
C[C@@H](NC(=O)c1nc[nH]c1C(=O)N[C@@H](CCCCNC(=O)OC(C)(C)C)C(=O)OC(C)(C)C)c1ccccc1	61	0	0	0	0	0
COc1ccc(N=C2S/C(=C\c3ccc(N4CCOCC4)o3)C(=O)N2CCc2c[nH]c3ccccc23)cc1	0	0	0	0	0	0
O=c1cc(N2CCCCC2)c(-c2ccccc2)nn1Cc1ccc(Cl)cc1Cl	54	0	0	0	0	0
CC(C)(C)NC(=O)Cn1ccc(=N)c2ccccc21	0	0	0	0	0	0
Cc1ccn2c(C(=O)N/N=C\c3ccc4c(c3)OCO4)c(C)nc2c1	0	0	0	0	0	0
O=C(CSc1nc(-c2ccccc2)nn1C(=O)c1ccccc1)Nc1cccc([N+](=O)[O-])c1	0	0	0	0	0	57

Bioassay records as filed in PubChem BioAssay.
